Laboratory results reported in ChEMBL document CHEMBL1649328, “Assessment of pandemic and seasonal influenza A (H1N1) virus susceptibility to neuraminidase inhibitors in three enzyme activity inhibition assays” (Antimicrob Agents Chemother, 2010).

What was measured:
[1] = system: Influenza A virus; assay: Ratio of IC50 for influenza A (A/Montana/02/2009 (H1N1)) virus harboring neuraminidase H275Y mutant to IC50 for influenza A (A/Washington/29/2009 (H1N1)) virus expressing wild type enzyme by fetuin substrate based colorimetric assay; format: functional
[2] = system: Influenza A virus; assay: Antiviral activity against influenza A (A/North Carolina/01/2009 (H1N1)) virus harboring neuraminidase H275Y mutant after 30 mins by MUNANA substrate based fluorometric assay; format: functional, organism-based
How it was run: (§1)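 Fluorometric NA inhibition with MUNANA (100 μM final). Titrated virus in NA-Star buffer (26 mM MES, 4 mM CaCl2, pH 6.0) was preincubated with ten half-log inhibitor dilutions (0.03–1,000 nM final) for 30 min at 37°C, then with substrate for 30 min at 37°C. The reaction was stopped with 0.1 M glycine in 25% ethanol, pH 10.7, and 4-methylumbelliferone was read at ex 365/em 450 nm. IC50 came from a Vmax·[1−x/(K+x)] fit, mean of ≥3 experiments.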

[3] = system: Influenza A virus; assay: Ratio of IC50 for influenza A (A/North Carolina/02/2009 (H1N1)) virus harboring neuraminidase H275Y mutant to IC50 for influenza A (A/Washington/10/2008 (H1N1)) virus expressing wild type enzyme by MUNANA substrate based fluorometric assay; format: functional
[4] = system: Influenza A virus; assay: Ratio of IC50 for influenza A (A/Hong Kong/2369/2009 (H1N1)) virus harboring neuraminidase H275Y mutant to IC50 for influenza A (A/Washington/29/2009 (H1N1)) virus expressing wild type enzyme by NA-star substrate based chemiluminescent assay; format: functional
[5] = system: Influenza A virus; assay: Antiviral activity against influenza A (A/Singapore/57/2009 (H1N1)) virus harboring neuraminidase H275Y mutant after 30 mins by NA-star substrate based chemiluminescent assay; format: functional, organism-based
How it was run: (§2)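 Titrated virus in NA-Star buffer (26 mM MES, 4 mM CaCl2, pH 6.0) was preincubated with ten half-log inhibitor dilutions (0.03–1,000 nM final) for 30 min at 37°C, then with substrate for 30 min at room temperature. Accelerator solution was added and luminescence read for 0.1 s. IC50 came from a Vmax·[1−x/(K+x)] fit, mean of ≥3 experiments.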

[6] = system: Influenza A virus; assay: Ratio of IC50 for influenza A (A/New York/18/2009 (H1N1)) virus harboring neuraminidase H275Y mutant to IC50 for influenza A (A/Washington/10/2008 (H1N1)) virus expressing wild type enzyme by MUNANA substrate based fluorometric assay; format: functional
[7] = system: Influenza A virus; assay: Ratio of IC50 for influenza A (A/Washington/29/2009 (H1N1)) virus harboring neuraminidase H275Y mutant to IC50 for influenza A (A/Washington/29/2009 (H1N1)) virus expressing wild type enzyme by fetuin substrate based colorimetric assay; format: functional
How it was run: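 Colorimetric NA inhibition using a virus dilution that gave 0.4–0.8 OD549. Virus preincubated 1 h at 37°C with half-log inhibitor dilutions (0.03–1,000 nM final) in MES/CaCl2 pH 6.0 buffer. Fetuin (5.5 mg/ml final) then added for 18 h at 37°C. Released sialic acid detected by periodate oxidation and thiobarbituric acid, butanol extraction, read at 549 nm. IC50 curve-fitted, ≥2 experiments. Ratio is variant IC50 over wild-type reference IC50.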

[8] = system: Influenza A virus; assay: Antiviral activity against influenza A (A/Hong Kong/2369/2009 (H1N1)) virus harboring neuraminidase H275Y mutant after 30 mins by MUNANA substrate based fluorometric assay; format: functional, organism-based; how it was run: as §1
[9] = system: Influenza A virus; assay: Antiviral activity against influenza A (A/North Carolina/01/2009 (H1N1)) virus harboring neuraminidase H275Y mutant after 30 mins by NA-star substrate based chemiluminescent assay; format: functional, organism-based; how it was run: as §2
[10] = system: Influenza A virus; assay: Antiviral activity against influenza A (A/Washington/29/2009 (H1N1)) virus harboring neuraminidase H275Y mutant after 30 mins by MUNANA substrate based fluorometric assay; format: functional, organism-based; how it was run: as §1
[11] = system: Influenza A virus; assay: Ratio of IC50 for influenza A (A/Montana/02/2009 (H1N1)) virus harboring neuraminidase H275Y mutant to IC50 for influenza A (A/Washington/29/2009 (H1N1)) virus expressing wild type enzyme by MUNANA substrate based fluorometric assay; format: functional
[12] = system: Influenza A virus; assay: Antiviral activity against influenza A (A/Osaka/180/2009 (H1N1)) virus harboring neuraminidase H275Y mutant after 30 mins by NA-star substrate based chemiluminescent assay; format: functional, organism-based; how it was run: as §2
[13] = system: Influenza A virus; assay: Antiviral activity against influenza A (A/Washington/29/2009 (H1N1)) virus harboring neuraminidase H275Y mutant after 16 to 18 hrs by fetuin substrate based colorimetric assay; format: functional, organism-based
How it was run: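 Colorimetric NA inhibition with fetuin substrate. Virus was diluted in NA-Star buffer (26 mM MES, 4 mM CaCl2, pH 6.0) to give OD549 of 0.4–0.8 after 18 h. It was preincubated with ten half-log inhibitor dilutions (0.03–1,000 nM final) for 1 h at 37°C, then with fetuin (5.5 mg/ml final) for 16–18 h at 37°C. Released sialic acid was read at 549 nm after periodate/TBA reaction and butanol extraction. IC50 came from a Vmax·[1−x/(K+x)] fit, mean of ≥2 experiments.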

[14] = system: Influenza A virus; assay: Ratio of IC50 for influenza A (A/Singapore/57/2009 (H1N1)) virus harboring neuraminidase H275Y mutant to IC50 for influenza A (A/Washington/29/2009 (H1N1)) virus expressing wild type enzyme by MUNANA substrate based fluorometric assay; format: functional
How it was run: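 Fluorometric NA inhibition in MES/CaCl2 buffer, pH 6.0. Virus preincubated 30 min at 37°C with ten half-log inhibitor dilutions (0.03–1,000 nM final), then MUNANA (100 μM final) added for 30 min at 37°C. Stopped with 0.1 M glycine in 25% ethanol, pH 10.7. Read at ex 365/em 450 nm. IC50 curve-fitted, mean of ≥3 experiments. Ratio is variant IC50 over wild-type reference IC50.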

[15] = system: Influenza A virus; assay: Antiviral activity against influenza A (A/Washington/29/2009 (H1N1)) virus harboring neuraminidase H275Y mutant after 30 mins by NA-star substrate based chemiluminescent assay; format: functional, organism-based; how it was run: as §2
[16] = system: Influenza A virus; assay: Ratio of IC50 for influenza A (A/Singapore/91/2009 (H1N1)) virus harboring neuraminidase H275Y mutant to IC50 for influenza A (A/Washington/29/2009 (H1N1)) virus expressing wild type enzyme by NA-star substrate based chemiluminescent assay; format: functional
How it was run: (§3)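 Chemiluminescent NA inhibition in MES 26 mM/CaCl2 4 mM buffer, pH 6.0. […] Luminescence read for 0.1 s. IC50 from the fit y = Vmax·{1 − [x/(K + x)]}, mean of ≥3 experiments. Ratio is the H275Y variant IC50 over the pandemic wild-type reference IC50.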

[17] = system: Influenza A virus; assay: Ratio of IC50 for influenza A (A/New York/18/2009 (H1N1)) virus harboring neuraminidase H275Y mutant to IC50 for influenza A (A/Washington/10/2008 (H1N1)) virus expressing wild type enzyme by NA-star substrate based chemiluminescent assay; format: functional
[18] = system: Influenza A virus; assay: Ratio of IC50 for influenza A (A/Singapore/57/2009 (H1N1)) virus harboring neuraminidase H275Y mutant to IC50 for influenza A (A/Washington/29/2009 (H1N1)) virus expressing wild type enzyme by NA-star substrate based chemiluminescent assay; format: functional; how it was run: as §3

SMILES | Ratio IC50 [1] | IC50 [2] [nM] | Ratio IC50 [3] | Ratio IC50 [4] | IC50 [5] [nM] | Ratio IC50 [6] | Ratio IC50 [7] | IC50 [8] [nM] | IC50 [9] [nM] | IC50 [10] [nM] | Ratio IC50 [11] | IC50 [12] [nM] | IC50 [13] [nM] | Ratio IC50 [14] | IC50 [15] [nM] | Ratio IC50 [16] | Ratio IC50 [17] | Ratio IC50 [18]
C/C=C\[C@@H]1C[C@H](C(=O)O)N[C@H]1[C@@H](NC(C)=O)[C@](C)(CCC)OC | 2 | 1.93 | 1 | 3 | 1.06 | 1 | 2 | 1.67 | 0.84 | 1.76 | 5 | 0.91 | 2.07 | 3 | 1.62 | 1 | 1 | 3
CCC(CC)[C@H](NC(C)=O)[C@@H]1[C@H](O)[C@@H](C(=O)O)C[C@H]1NC(=N)N [PERAMIVIR ANHYDROUS] | 111 | 150 | 1 | 66 | 11.8 | 1 | 332 | 128 | 13.8 | 150 | 1095 | 13.1 | 163 | 609 | 12.5 | 1 | 1 | 84
